High-throughput results deposited in PubChem BioAssay by The Scripps Research Institute Molecular Screening Center.
M4 PAM – positive allosteric modulators of human muscarinic M4 receptor; P08173; CHO-K1 hM4/Gqi5, Fluo-8 calcium fluorescence, ACh EC20; 0% = ACh EC20, 100% = maximal ACh; activation, % at 3 µM; hit rate 0.4% among 360,000; AID 624126;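 active = activation above its plate's cutoff, the mean activation of sample wells plus 3 SD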
Target sequence (P08173 whole entry, looked up): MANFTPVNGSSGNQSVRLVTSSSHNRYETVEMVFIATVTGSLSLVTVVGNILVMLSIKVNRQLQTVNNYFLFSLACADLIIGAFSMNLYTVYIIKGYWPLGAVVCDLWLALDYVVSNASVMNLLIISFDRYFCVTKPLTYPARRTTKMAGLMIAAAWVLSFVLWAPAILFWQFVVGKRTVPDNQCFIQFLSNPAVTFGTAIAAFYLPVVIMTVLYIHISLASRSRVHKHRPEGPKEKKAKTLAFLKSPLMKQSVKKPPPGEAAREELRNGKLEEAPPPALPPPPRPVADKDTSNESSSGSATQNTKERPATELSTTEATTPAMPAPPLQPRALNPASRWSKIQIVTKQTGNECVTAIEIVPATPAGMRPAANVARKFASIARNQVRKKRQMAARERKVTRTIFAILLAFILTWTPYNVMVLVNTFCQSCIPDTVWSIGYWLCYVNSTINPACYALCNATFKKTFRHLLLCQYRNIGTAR
M5 PAM – potentiates acetylcholine response at human M5 receptor; P08912; CHO-K1 hM5, Fluo-8 calcium, ACh EC20 PAM; 0% = ACh EC20, 100% = ACh EC100; activation, % at 3 µM; hit rate 0.3% among 360,000; AID 624038;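 active = activation above the run cutoff, the mean activation of all test compounds plus 3 SD, cut at about 18% in these data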
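Assay system: CHO-K1 hM5 cells. Also added: acetylcholine at EC20 concentration, added after compound. Dosing: 3 µM, single dose. Times: compound preincubation 140 s before EC20 acetylcholine addition. Signal: Fluo-8 calcium fluorescence. Measure: % activation relative to EC20 and EC100 ACh responses. Repeats: singlicate, one well per test compound.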
CHRM5 antagonist – antagonists of human muscarinic M5 receptor (CHRM5) | CHO-hM5 cells, Fluo-8 calcium fluorescence, ACh EC80 | inhibition, % at 3 µM | hit rate 0.59% among 360,000 | AID 624040;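 active = inhibition above a per-plate cutoff, the mean of that plate's test compounds plus 3 SD, cut at about 27% in these data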;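 also: 0% = acetylcholine EC80 with DMSO and 100% = DMSO without agonist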
CHRM4 agonist – CHRM4 agonism in calcium assay; hit rate 0.14% among 360,000; AID 624127; activation, % at 3 µM; P08173; CHO-K1 hM4/Gqi5, Fluo-8 calcium fluorescence; vehicle 0%, full acetylcholine response 100%;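 active = activation above the run mean over all test wells plus 3 SD, cut at about 32% in these data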;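 also: peak over basal fluorescence ratio per well then scaled between controls; 0% = DMSO wells and 100% = acetylcholine at EC100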
M4 antag – antagonists of human muscarinic M4 receptor (CHRM4) | P08173 | hit rate 0.73% among 360,000 | CHO-hM4 cells, ACh EC80, Fluo-8 calcium fluorescence | inhibition, % at 3 µM;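 active = inhibition above its plate's cutoff, the mean inhibition of sample wells plus 3 SD, cut at about 27% in these data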;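 also: 0% = acetylcholine EC80 with DMSO and 100% = DMSO without agonist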
M5 ag – CHRM5 agonism in calcium assay | CHO-K1 hM5 cells, Fluo-8 calcium fluorescence; 0% DMSO wells, 100% maximal acetylcholine response | activation, % at 3 µM | hit rate 0.19% among 360,000 | AID 624037;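 active = activation above the run's mean over test compounds plus 3 SD, cut at about 23% in these data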;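 also: signal is peak over basal fluorescence ratio across the kinetic read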
* hit, by the source's call. A selection: hits, their analogues and other compounds. The true share with any hit is near 1.8%.

SMILES | M4 PAM | M5 PAM | CHRM5 antagonist | CHRM4 agonist | M4 antag | M5 ag
COc1ccc(C/C(C)=N/NC(=O)c2cccnc2)cc1 | 32.7* | 19.4* | 0.5 | 1.6 | -17.5 | -2.0
COc1ccc(/C=C2\SC(N)=NC2=O)cc1 | -6.1 | -3.8 | 2.2 | 0.4 | 1.1 | 3.6
CCOc1ccc(/C=C2\CCCc3c2nc2ccccc2c3C(=O)O)cc1OC | -18.3 | -23.9 | 16.6 | 77.7* | 16.2 | 249.4*
CNC(=O)c1cc2cccc(OC)c2oc1=O | 5.8 | 1.8 | 0.1 | 0.7 | -5.8 | 0.8
Nc1c(-c2ccc(Cl)cc2)cnn1-c1cccc([N+](=O)[O-])c1 | -9.6 | -19.1 | 33.2* | 2.4 | 10.5 | -6.3
Cc1ccc2c(c1)C(=O)N1[C@H]3c4cc(C)ccc4OC[C@@H]3[C@H](c3ccccc3)[C@]1(C)C(=O)N2 | -14.8 | -17.8 | 10.2 | 0.7 | 29.2* | -4.3
Cc1ccc(-n2cccc2/C=C2/C(=N)N3C(=NC2=O)SN=C3S(C)(=O)=O)cc1Cl | 16.2 | 19.4* | 28.1* | 1.7 | 30.9* | 2.2
O=C(N/C(=C/c1cccc([N+](=O)[O-])c1)C(=O)N1CCCCCC1)c1cccs1 | 8.3 | -0.1 | -2.2 | 1.4 | -6.0 | 0.3
CN(C)CC#CCOC(c1ccccc1)c1ccccc1 | -23.6 | -34.8 | 26.3 | -0.1 | 27.2* | -16.9
COc1ccc2c(c1)OC[C@H]1[C@H]2N2C(=O)c3ccc(C)cc3NC(=O)[C@@]2(C)[C@H]1c1ccccc1 | 5.6 | -1.8 | 4.5 | 2.9 | -6.7 | -2.2
CCCCc1cc(O)c(CCCC)c(O)c1 | -18.0 | -16.2 | 33.0* | 106.2* | 52.3* | 64.2*
N#C/C(=N\Nc1ccc(S(=O)(=O)N2CCCCCC2)cc1)C(N)=S | -6.8 | -16.9 | 30.2* | 12.4 | -4.8 | 4.0
N#C/C(=C/c1ccc(N2CCOCC2)o1)C(=O)NC1CCCCC1 | -2.6 | -8.8 | 15.6 | 9.6 | -1.1 | 30.5*
CNc1cc(-c2cccc(C(=O)N3CCOCC3)c2)ncn1 | 1.6 | -1.7 | -1.0 | 0.0 | -3.4 | 1.4
CCCC/C(O)=C1\C(=O)CC(C)(C)CC1=Nc1ccc(OC)cc1 | -16.8 | -1.1 | -1.9 | -3.0 | 30.5* | -0.9
COC(=O)C1=C(N)Oc2cc(C)[nH]c(=O)c2C1c1ccncc1 (stereo not given) | 6.2 | 20.0* | -17.1 | 0.1 | 1.1 | 0.5
Cc1ccc(C(=O)N2CCC3(CC2)NCCc2[nH]cnc23)cc1C | 16.6* | -0.2 | -8.1 | 3.3 | -1.2 | -1.0
CCOC(=O)CC1(C)N(S(=O)(=O)c2ccc(C)cc2)c2ccccc2N1S(=O)(=O)c1ccc(C)cc1 | 8.7 | 1.7 | -2.0 | 0.3 | -2.4 | 0.6
CCC1CCCCN1CCCNC(=O)CSc1nc2nc(C)c(Cc3ccccc3)c(C)n2n1 (stereo not given) | -12.1 | -6.7 | 8.7 | 1.8 | 8.2 | -8.1
COc1cccc(-c2sc3ccccc3c2-c2ccc(OCCN3CCCCC3)cc2)c1 | 8.7 | -1.2 | 15.0 | 5.1 | 33.6* | -5.1
COC(C#CCCN(C)C)(c1ccccc1)c1ccccc1 | -18.2 | -18.9 | 93.7* | 0.9 | 34.9* | -7.8
CN1C(=O)/C(=C/c2coc3ccc(O)cc3c2=O)SC1=S | 2.4 | -0.6 | 9.0 | 0.5 | -4.1 | 1.6
COc1ccc2[nH]c3c(N4CCc5ccccc5C4)ncnc3c2c1 | -15.0 | -17.7 | 7.8 | 25.5 | 19.4 | 2.4
O=[N+]([O-])c1cncc([N+](=O)[O-])c1Nc1cccc(O)c1 | -6.9 | -8.7 | 7.2 | 0.9 | 1.3 | 1.3
CC(C)(CNC(=O)c1cccc(F)c1)CNC(=O)c1cccc(F)c1 | -6.8 | 4.3 | -3.4 | 5.7 | 3.6 | -6.1
SMILES | M4 PAM | M5 PAM | CHRM5 antagonist | CHRM4 agonist | M4 antag | M5 ag
O=C1C(Cl)=C(Nc2ccc(O)cc2)C(=O)c2ccccc21 | -23.7 | -25.8 | 41.1* | -2.1 | 63.6* | -18.7
O=C(NCC1CCCO1)c1cccc2c1C(=O)c1ccc(N3CCC(Cc4ccccc4)CC3)cc1S2(=O)=O (stereo not given) | -21.2 | -39.2 | 34.4* | 73.0* | 34.5* | 42.8*
COc1ccccc1NS(=O)(=O)c1cccc(C(=O)NCC(c2ccccc2OC)N2CCCC2)c1 (stereo not given) | -10.0 | -24.5 | 6.7 | 0.9 | 2.6 | -10.7
CC(=O)c1cccc2c(O)c(C3=Nc4ccccc4C3=O)[nH]c12 | 25.4* | 8.8 | -8.0 | 1.8 | 11.0 | -2.2
CC(C)(C)n1nnnc1C(c1ccccc1)N1CCN(c2c(Cl)cncc2Cl)CC1 (stereo not given) | -6.8 | -16.7 | -4.0 | 7.7 | -6.0 | -2.1
Cn1cc(CN2CCC(C(=O)NC(c3ccc(-c4ccccc4)cc3)c3cnccn3)CC2)c2ccccc21 (stereo not given) | -10.0 | -3.2 | 10.8 | 29.2 | 28.1* | 0.9
C[C@@]12C(=O)Nc3ccc(Cl)cc3C(=O)N1[C@H]1c3ccccc3OC[C@@H]1[C@@H]2c1ccccc1 | -6.7 | -27.6 | 20.2 | 0.3 | 41.0* | -2.8
CCN(CCCNC(=O)CC(C(=O)N1CCc2ccccc21)n1ccnc1)c1cccc(C)c1 (stereo not given) | 3.4 | 0.4 | -0.5 | -2.2 | 0.2 | -0.6
O=C(C1CCC(C(=O)N2CCc3ccccc32)CC1)N1CCc2ccccc21 (stereo not given) | -2.3 | -0.9 | -1.4 | -0.2 | -3.5 | -4.3
Oc1ccc(Cl)cc1C1=NNC(c2ccc(Cl)cc2)C1 (stereo not given) | -1.3 | -5.3 | 3.2 | 0.6 | 8.2 | -1.0
O=C(NC1CCCCC1)c1ccc(-c2cn[nH]c2)c2ccoc12 | 3.1 | -2.3 | 5.3 | 1.8 | -6.8 | 3.8
COc1cccc(-c2cnc3c(NC=O)cc(-c4ccccc4Oc4ccccc4)cn23)c1 | 2.0 | -7.7 | 10.1 | 0.0 | 0.5 | -2.1
Cc1cccn2c(CNCC3OCCc4ccccc43)c(C(=O)N3CCCCC3)nc12 (stereo not given) | -10.4 | -8.9 | 6.7 | 6.7 | 7.3 | 3.8
O=C(CNc1cccc(S(=O)(=O)N2CCCC2)c1)Nc1ccc(F)c(F)c1 | 20.5* | -10.4 | 9.7 | 13.8 | -16.7 | 6.4
Cc1ccc(NC(=O)CCC(=O)Nc2nnc(C3CCCCC3)s2)cc1 | 19.8* | 4.0 | 4.6 | 0.3 | 0.0 | -6.0
CCCC(=O)N1CCN(c2nc3ccc(Br)cc3s2)CC1 | 28.9* | -8.3 | 7.2 | 12.5 | 1.1 | 2.1
OC(c1ccc(Cl)c(F)c1)c1ncc(-c2cccc3ccccc23)[nH]1 (stereo not given) | 6.7 | -4.5 | 0.7 | 5.0 | 3.5 | -0.5
CCOC(=O)C1=CCN(S(=O)(=O)c2ccc(F)cc2)C1c1cccc(C)c1 (stereo not given) | 2.6 | -7.8 | -1.3 | -0.6 | -14.5 | -5.9
CCCCNc1c(-c2cc3ccccc3o2)nc2nc(C)cc(C)n12 | 8.7 | 4.0 | 3.6 | 1.5 | 3.1 | 1.4
